The subject of one series is COS-1. As to the kind of experiment: Cytotoxicity against African green monkey COS1 cells assessed as reduction in cell viability at 10^-3 M by LDH release assay relative to control. The class given is cell-based. The following applies: chlorocebus aethiops, cos-1, 1000 µM. In short, it runs like this: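 COS-1 cells were treated across the same concentration series as the GAL4 dose-response runs. Cytotoxicity was measured as LDH released into medium (absorbance 492/750 nm) and by XTT viability assay (absorbance 450/690 nm). Results expressed relative to control.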
On the technique in general: Release of lactate dehydrogenase indicates damage to the cell membrane.

Series [1] has as its target T1, Peroxisome proliferator-activated receptor alpha (Homo sapiens) (UniProt Q07869).
T1 sequence (whole entry): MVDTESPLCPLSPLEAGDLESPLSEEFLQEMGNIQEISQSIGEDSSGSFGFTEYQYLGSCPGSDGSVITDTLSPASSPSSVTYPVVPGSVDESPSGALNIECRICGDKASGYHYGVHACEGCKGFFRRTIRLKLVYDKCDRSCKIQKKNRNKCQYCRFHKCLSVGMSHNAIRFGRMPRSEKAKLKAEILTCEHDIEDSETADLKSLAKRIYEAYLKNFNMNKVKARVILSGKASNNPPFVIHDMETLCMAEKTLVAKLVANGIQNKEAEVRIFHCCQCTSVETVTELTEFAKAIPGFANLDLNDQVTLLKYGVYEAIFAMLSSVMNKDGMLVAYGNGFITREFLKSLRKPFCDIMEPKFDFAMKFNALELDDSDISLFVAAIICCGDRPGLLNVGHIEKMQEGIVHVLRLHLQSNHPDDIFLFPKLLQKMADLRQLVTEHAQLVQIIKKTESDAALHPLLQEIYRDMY
As to the kind of experiment: Agonist activity at PPARalpha in human Huh7 cells assessed as PPARA mRNA expression at 50 uM measured after 18 hrs by qRT-PCR analysis. The class given is cell-based. Summed up: (§1)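 Treatment for 18 h at 50 μM (or 1 μM for the 1 μM agents), DMSO vehicle. Harvested for qPCR. mRNA normalized to TBP by the comparative threshold method, expressed relative to DMSO control. Two biological replicates run in duplicate, mean ± SEM. Primary hepatocytes came from male C57BL/6N mice aged 7–8 weeks, isolated by portal-vein perfusion and digestion, seeded on collagen I and used on day 2. HuH-7 cells were kept in DMEM with 10% FBS and ITS.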
Background: Quantitative PCR measures a nucleic acid by following its amplification.

In series [2] the target is T1, Peroxisome proliferator-activated receptor alpha (Homo sapiens). Put plainly: Agonist activity at PPARalpha in human Huh7 cells assessed as SCD1 mRNA expression at 50 uM measured after 18 hrs by qRT-PCR analysis. The class given is cell-based. Summed up: as §1
In series [3] the target is T2, Peroxisome proliferator-activated receptor gamma (Homo sapiens) (UniProt P37231).
T2 sequence (whole entry): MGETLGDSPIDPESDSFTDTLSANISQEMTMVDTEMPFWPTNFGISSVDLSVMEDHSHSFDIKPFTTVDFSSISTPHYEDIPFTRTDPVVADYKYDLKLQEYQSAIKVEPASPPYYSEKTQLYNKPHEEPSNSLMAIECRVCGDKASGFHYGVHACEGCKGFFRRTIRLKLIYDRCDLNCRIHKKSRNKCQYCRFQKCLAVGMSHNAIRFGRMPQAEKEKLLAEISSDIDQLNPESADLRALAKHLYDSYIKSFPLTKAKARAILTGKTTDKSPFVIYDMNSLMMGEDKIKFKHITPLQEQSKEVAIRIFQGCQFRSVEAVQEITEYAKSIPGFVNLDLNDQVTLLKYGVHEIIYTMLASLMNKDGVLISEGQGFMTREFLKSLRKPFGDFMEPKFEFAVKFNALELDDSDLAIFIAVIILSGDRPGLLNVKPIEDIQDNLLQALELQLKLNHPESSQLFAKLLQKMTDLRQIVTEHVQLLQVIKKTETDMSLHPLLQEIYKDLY
As to the kind of experiment: Inverse agonist activity at full length human FLAG-tagged GAL4-DBD fused PPARgamma LBD (205 to 505 residues) expressed in COS1 cells assessed as inhibition of rosiglitazone binding measured after 18 hrs by dual luciferase reporter gene assay. Type of series: cell-based. Summed up: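 COS-1 cells carried GAL4-DBD–PPARγ-LBD with a UAS-luciferase reporter and Renilla control. Cells were titrated with increasing test compound in the presence of 1.0 μM rosiglitazone for 18 h in 0.1% DMSO. Firefly/Renilla ratio, normalized to GAL4-only activity.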
(Reporter assays use an easily measured gene product as a stand-in for the process of interest.)

For series [4], the target named is T1, Peroxisome proliferator-activated receptor alpha (Homo sapiens). As to the kind of experiment: Agonist activity at full length human FLAG-tagged GAL4-DBD fused PPARalpha LBD (168 to 468 residues) expressed in COS1 cells transfected with hRXRalpha and hCPT1A-driven reporter assessed as increase in CPT1A mRNA level at 50 uM measured after 18 hrs by dual luciferase reporter gene assay. The class given is cell-based. Summed up: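 COS-1 cells were transfected with full-length human PPARα (or PPARγ) plus RXRα expression plasmids, with a wild-type or PPRE-mutated CPT1A-intronic (or PLIN1) luciferase reporter and pRL-CMV. Cells were treated with 50 μM in 0.1% DMSO (final) for 18 h. Dual-luciferase read-out normalized to DMSO control. Three biological replicates in quadruplicate, mean ± SEM.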

The subject of series [5] is SGBS. As to the kind of experiment: Upregulation of PPARgamma gene expression in human preadipocyte derived from Simpson-Golabi-Behmel syndrome (SGBS) patient at 25 uM measured for 12 days by qRT-PCR analysis. The class given is functional, cell-based. In short, it runs like this:
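SGBS cells grown 4 days in biotin/D-pantothenate medium, then differentiated without FBS (apo-transferrin, insulin, T3, hydrocortisol, IBMX, dexamethasone) with 25 μM compound or 0.1 % DMSO added from day 0. After 4 days, switched to maintenance medium without IBMX/dexamethasone, renewed day 8. qPCR on days 0, 4, 8, 12, normalized to TBP (comparative threshold) and to day 0. Minimum three biological replicates in duplicate, mean ± SEM.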

The subject of series [6] is SGBS. As to the kind of experiment: Upregulation of PLIN1 gene expression in human preadipocyte derived from Simpson-Golabi-Behmel syndrome (SGBS) patient at 25 uM measured for 12 days by qRT-PCR analysis. The class given is functional, cell-based. Summed up:
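SGBS cells were differentiated with serum-free induction medium containing 25 μM test agent, 2 μM rosiglitazone or 0.1% DMSO from day 0. IBMX and dexamethasone were removed on day 4 and medium was renewed on day 8. RNA was taken on days 0, 4, 8 and 12 for qPCR, normalized to TBP and to day 0. At least three biological replicates in duplicate, two-way ANOVA with Bonferroni.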

Activity calls are given as the source filed them.

With `CCCCCCCc1cc(CCCCCC(=O)O)no1`, the Activity in the series on COS-1 worked out at 60%. For the same compound, the outcome in series [1], in series [2] and in series [3] was inactive. The result (in series [4]; in the series on SGBS [5]; in the series on SGBS [6]) was Active.

(Values after ChEMBL document CHEMBL4393735, “Molecular modelling, synthesis, and biological evaluations of a 3,5-disubstituted isoxazole fatty acid analogue as a PPARα-selective agonist” (Bioorg Med Chem, 2019).)
